# From ChEMBL document CHEMBL5058577, “EUbOPEN Chemogenomics Library 2 (Multiplex)” (2022)
# System: HEK-293T
# Experiment: Multiplex assay against HEK293T
# Type: toxicity, cell-based
# Conditions: human
# In short: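 With compound added, live cells were imaged on a CQ1 microscope at 37°C and 5% CO2; staining with Hoechst33342, BioTracker Green Microtubule Cytoskeleton Dye, MitoTracker Red and Annexin V Alexa Fluor 680 had been done at seeding. The CellPathfinder machine-learning gating scheme split cells into Hoechst high-intensity objects or normal cells, normal cells into healthy, pyknosed or fragmented nuclei, and pyknosed cells into mitotic or apoptotic. The tubulin, mitochondrial-mass and membrane-permeability phenotypes are per cents of healthy-nucleus cells.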
# [1] = 12 h, 1 µM, compound concentration 1 uM, replicate 1
# [2] = 12 h, 1 µM, compound concentration 1 uM, replicate 2
# [3] = 12 h, 10 µM, compound concentration 10 uM, replicate 1
# [4] = 12 h, 10 µM, compound concentration 10 uM, replicate 2
# [5] = 24 h, 1 µM, compound concentration 1 uM, replicate 1
# [6] = 24 h, 1 µM, compound concentration 1 uM, replicate 2
# [7] = 24 h, 10 µM, compound concentration 10 uM, replicate 1
# [8] = 24 h, 10 µM, compound concentration 10 uM, replicate 2
# [9] = 48 h, 1 µM, compound concentration 1 uM, replicate 1
# [10] = 48 h, 1 µM, compound concentration 1 uM, replicate 2
# [11] = 48 h, 10 µM, compound concentration 10 uM, replicate 1
# [12] = 48 h, 10 µM, compound concentration 10 uM, replicate 2
smiles,measurement,setting,value
Nc1nc(CC(=O)Nc2ccc(CCNC[C@H](O)c3ccccc3)cc2)cs1 [MIRABEGRON],Population Apoptotic (%),[1],22%
same,Population Fragmented Nuclei (%),[1],5%
same,Population Healthy Nuclei (%),[1],84%
same,Population Hoechst High Intensity Objects (%),[1],5%
same,Population Membrane Permeable-Phenotype (%),[1],0%
same,Population Mitochondria Different-Phenotype (%),[1],45%
same,Population Mitotic Cells (%),[1],77%
same,Population Normal (%),[1],94%
same,Population Pyknosed Nuclei (%),[1],10%
same,Population Tubulin-Different-Phenotype (%),[1],19%
same,Total Cell Count,[1],455
same,Population Apoptotic (%),[2],55%
same,Population Fragmented Nuclei (%),[2],8%
same,Population Healthy Nuclei (%),[2],80%
same,Population Mitochondria Different-Phenotype (%),[2],56%
same,Population Mitotic Cells (%),[2],44%
same,Population Pyknosed Nuclei (%),[2],11%
same,Total Cell Count,[2],332
same,Population Apoptotic (%),[3],32%
same,Population Fragmented Nuclei (%),[3],5%
same,Population Healthy Nuclei (%),[3],77%
same,Population Hoechst High Intensity Objects (%),[3],7%
same,Population Membrane Permeable-Phenotype (%),[3],0%
same,Population Mitochondria Different-Phenotype (%),[3],51%
same,Population Mitotic Cells (%),[3],67%
same,Population Normal (%),[3],92%
same,Population Pyknosed Nuclei (%),[3],17%
same,Population Tubulin-Different-Phenotype (%),[3],41%
same,Total Cell Count,[3],423
same,Population Apoptotic (%),[4],44%
same,Population Fragmented Nuclei (%),[4],11%
same,Population Healthy Nuclei (%),[4],74%
same,Population Hoechst High Intensity Objects (%),[4],8%
same,Population Mitochondria Different-Phenotype (%),[4],64%
same,Population Mitotic Cells (%),[4],56%
same,Population Normal (%),[4],91%
same,Population Pyknosed Nuclei (%),[4],14%
same,Population Tubulin-Different-Phenotype (%),[4],29%
same,Total Cell Count,[4],388
same,Population Apoptotic (%),[5],28%
same,Population Fragmented Nuclei (%),[5],10%
same,Population Healthy Nuclei (%),[5],80%
same,Population Hoechst High Intensity Objects (%),[5],2%
same,Population Membrane Permeable-Phenotype (%),[5],0%
same,Population Mitochondria Different-Phenotype (%),[5],30%
same,Population Mitotic Cells (%),[5],71%
same,Population Normal (%),[5],97%
same,Population Pyknosed Nuclei (%),[5],9%
same,Population Tubulin-Different-Phenotype (%),[5],14%
same,Total Cell Count,[5],635
same,Population Apoptotic (%),[6],27%
same,Population Fragmented Nuclei (%),[6],8%
same,Population Healthy Nuclei (%),[6],83%
same,Population Hoechst High Intensity Objects (%),[6],3%
same,Population Mitochondria Different-Phenotype (%),[6],41%
same,Population Mitotic Cells (%),[6],72%
same,Population Normal (%),[6],96%
same,Population Pyknosed Nuclei (%),[6],7%
same,Population Tubulin-Different-Phenotype (%),[6],13%
same,Total Cell Count,[6],390
same,Population Apoptotic (%),[7],31%
same,Population Fragmented Nuclei (%),[7],8%
same,Population Healthy Nuclei (%),[7],77%
same,Population Hoechst High Intensity Objects (%),[7],4%
same,Population Membrane Permeable-Phenotype (%),[7],0%
same,Population Mitochondria Different-Phenotype (%),[7],32%
same,Population Mitotic Cells (%),[7],68%
same,Population Normal (%),[7],95%
same,Population Pyknosed Nuclei (%),[7],13%
same,Population Tubulin-Different-Phenotype (%),[7],23%
same,Total Cell Count,[7],552
same,Population Apoptotic (%),[8],35%
same,Population Fragmented Nuclei (%),[8],9%
same,Population Healthy Nuclei (%),[8],82%
same,Population Hoechst High Intensity Objects (%),[8],5%
same,Population Mitochondria Different-Phenotype (%),[8],49%
same,Population Mitotic Cells (%),[8],64%
same,Population Normal (%),[8],94%
same,Population Pyknosed Nuclei (%),[8],7%
same,Total Cell Count,[8],524
same,Population Apoptotic (%),[9],18%
same,Population Fragmented Nuclei (%),[9],13%
same,Population Healthy Nuclei (%),[9],80%
same,Population Hoechst High Intensity Objects (%),[9],1%
same,Population Membrane Permeable-Phenotype (%),[9],1%
same,Population Mitochondria Different-Phenotype (%),[9],14%
same,Population Mitotic Cells (%),[9],81%
same,Population Normal (%),[9],98%
same,Population Pyknosed Nuclei (%),[9],5%
same,Population Tubulin-Different-Phenotype (%),[9],10%
same,Total Cell Count,[9],1141
same,Population Apoptotic (%),[10],28%
same,Population Fragmented Nuclei (%),[10],17%
same,Population Healthy Nuclei (%),[10],76%
same,Population Hoechst High Intensity Objects (%),[10],0%
same,Population Mitochondria Different-Phenotype (%),[10],21%
same,Population Mitotic Cells (%),[10],71%
same,Population Normal (%),[10],99%
same,Total Cell Count,[10],662
same,Population Apoptotic (%),[11],26%
same,Population Fragmented Nuclei (%),[11],12%
same,Population Healthy Nuclei (%),[11],78%
same,Population Hoechst High Intensity Objects (%),[11],3%
same,Population Membrane Permeable-Phenotype (%),[11],0%
same,Population Mitochondria Different-Phenotype (%),[11],25%
same,Population Mitotic Cells (%),[11],73%
same,Population Normal (%),[11],96%
same,Population Pyknosed Nuclei (%),[11],8%
same,Population Tubulin-Different-Phenotype (%),[11],16%
same,Total Cell Count,[11],818
same,Population Apoptotic (%),[12],28%
same,Population Healthy Nuclei (%),[12],80%
same,Population Hoechst High Intensity Objects (%),[12],2%
same,Population Mitochondria Different-Phenotype (%),[12],30%
same,Population Mitotic Cells (%),[12],71%
same,Population Normal (%),[12],97%
same,Population Pyknosed Nuclei (%),[12],6%
same,Population Tubulin-Different-Phenotype (%),[12],15%
same,Total Cell Count,[12],750
